Data: PubChem BioAssay
Calls of active or inactive are those of the source.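 Rule for the calls, unless noted: active = NADPH fluorescence slope more negative than the mean of all samples by about 3 SD, 99.7% confidence; inactive = the rest.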

Tests used:
[1] = inhibitors of TNFa-induced NFkB p65 translocation, primary screen, imaging, HUVEC, MLSMR starter and 10KST1 sets (AID 438;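 active = inhibition above 20% together with a positive visual image hit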;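 note: compound added about 3h40 before a 20 min TNFalpha stimulation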;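 for inhibition: signal is the nuclear over cytoplasmic p65 intensity ratio per well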); details: HUVEC TNFa-induced p65 nuclear translocation; cell count: measured here: nuclei count (cytotoxicity indicator), at 2.08 µM; inhibition: at 2 µM, stronger effect = higher value, 0% TNFa-plus-vehicle, 100% no-TNFa wells
[2] = reduction of polyQ htt aggregates in cells – imaging, exon1htt(103Q)mCFP cells, high-content imaging, primary screen (AID 483;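 active = visual image review flags a hit and inhibition of aggregation exceeds 20%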;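 note: compound exposure lasted 3 days before fixation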;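 for nuclei count: percent of the per-plate median nuclei count of sample wells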); details: exon1htt(103Q)mCFP cell line, aggregate imaging, at 2 µM; inhibition of aggregation: stronger effect = higher value; nuclei count: measured here: cell count, toxicity
[3] = endothelial E-selectin expression blockers – imaging, HUVEC, immunofluorescence, MLSMR starter and 10KST1 sets, primary screen (AID 487;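 active = visually confirmed hit in the image check and inhibition above 20%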;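 for inhibition: signal is fraction of cell area covered by stained E-selectin grains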;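 for nuclei count: 100% = median nuclei count of all wells on the same plate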); details: HUVEC TNFalpha-induced E-selectin immunofluorescence imaging, at 2 µM; inhibition: stronger effect = higher value; nuclei count: measured here: cell number, toxicity
[4] = biological target: Voltage-gated potassium channel subunit beta-2 (Rattus norvegicus) (UniProt P62483); experiment: inhibitors of rat Kvbeta2 reductase activity – biochemical, NADPH fluorescence, primary screen (AID 622;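 active = fluorescence slope higher than the sample average by over 3 SD, cut at about -0.22 in these data, passing the limit was not always enough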;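 note: slope of raw intensity against log time taken from 70 to 1610 s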); details: recombinant KvBeta, 4-cyanobenzaldehyde reduction, at 10 µM, stronger effect = higher value
Sequence of Voltage-gated potassium channel subunit beta-2 (Rattus norvegicus) (P62483 whole entry, looked up): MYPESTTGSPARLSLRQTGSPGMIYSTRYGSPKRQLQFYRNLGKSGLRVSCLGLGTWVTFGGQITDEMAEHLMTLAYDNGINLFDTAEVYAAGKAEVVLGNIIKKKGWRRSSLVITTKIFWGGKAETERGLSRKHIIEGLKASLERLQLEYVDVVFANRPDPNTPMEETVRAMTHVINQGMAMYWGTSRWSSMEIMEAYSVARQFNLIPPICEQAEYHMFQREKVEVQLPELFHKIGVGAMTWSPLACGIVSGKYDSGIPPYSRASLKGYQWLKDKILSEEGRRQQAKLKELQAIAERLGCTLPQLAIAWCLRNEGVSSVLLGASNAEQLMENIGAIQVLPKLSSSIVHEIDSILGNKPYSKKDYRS

[5] = biological target: Voltage-gated potassium channel subunit beta-2 (Rattus norvegicus) (UniProt P62483); experiment: enhancers of rat Kvbeta2 NADPH turnover – biochemical, NADPH fluorescence, primary screen (AID 623); details: Recombinant KvBeta, NADPH fluorescence decrease slope, 10 min; at 10 µM; stronger effect = lower value;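 note: fluorescence intensity change per second fitted from 20 to 320 s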
[6] = biological target: Muscarinic acetylcholine receptor M4 (Homo sapiens) (UniProt P08173); experiment: M4-linked GIRK flux change, two-sided – cell-based, HEK293 M4/GIRK, thallium flux, BTC-AM, M4 allosteric agonist project, primary screen (AID 625;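 active = fluorescence slope after compound addition differing from the mean of all tested samples at 99.7% confidence, mostly higher but some lower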;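 note: thallium influx through GIRK channels coupled to M4 in HEK293 cells with BTC-AM dye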); details: at 10 µM, actives lie on both sides
Sequence of Muscarinic acetylcholine receptor M4 (Homo sapiens) (P08173 whole entry, looked up): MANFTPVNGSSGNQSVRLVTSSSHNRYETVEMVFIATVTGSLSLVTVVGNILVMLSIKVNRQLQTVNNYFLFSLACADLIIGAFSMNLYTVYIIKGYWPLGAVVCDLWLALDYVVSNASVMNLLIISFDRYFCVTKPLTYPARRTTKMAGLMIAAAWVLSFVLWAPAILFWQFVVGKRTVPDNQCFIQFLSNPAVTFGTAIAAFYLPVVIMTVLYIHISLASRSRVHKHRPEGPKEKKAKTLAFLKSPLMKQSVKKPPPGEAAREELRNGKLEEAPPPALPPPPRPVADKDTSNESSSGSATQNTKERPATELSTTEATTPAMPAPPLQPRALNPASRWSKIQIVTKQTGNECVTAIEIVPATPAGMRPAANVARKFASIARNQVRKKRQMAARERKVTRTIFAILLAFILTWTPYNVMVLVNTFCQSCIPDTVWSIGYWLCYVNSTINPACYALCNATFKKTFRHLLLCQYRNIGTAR
Method in brief: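 System: HEK293 cells with M4 receptor and GIRK channels | Incubation: Cells overnight at 37 °C, BTC-AM loading 1 h, reads 2 min total | Technique: Kinetic BTC-AM fluorescence sampled at 1 Hz, 10 s pre-addition baseline | Measure: Post-addition slope, 15–24 s, of baseline-normalized fluorescence | Control set: Carbachol positive, DMSO negative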

[7] = blockers of RIG-like receptor reporter activation – cell-based, Sendai virus stimulus, luciferase, 10K MLSCN set, TLR/RLR signaling modifier project, primary screen (AID 602276;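 active = inhibition at or above 50% at 10 µM; inactive = inhibition below 50%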;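 note: firefly luciferase from ISG56 promoter only with Renilla not read in this screen; 0% = Sendai virus plus DMSO and 100% = medium plus DMSO without virus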); details: HEK293 RL24 IRF3 luciferase reporter, at 10 µM, stronger effect = higher value
[8] = TLR3 IRF3 reporter activation blockers – cell-based, poly I:C stimulus, luciferase, 10K MLSCN set, primary screen (AID 602277;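 active = inhibition of the reporter signal at or above 50%; inactive = inhibition below 50%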); details: HEK293-TLR3 RL24 IRF3 luciferase reporter, at 10 µM, stronger effect = higher value

SMILES	cell count [1]	inhibition [1]	inhibition of aggregation [2]	nuclei count [2]	inhibition [3]	nuclei count [3]	fluorescence slope [4]	NADPH fluorescence slope [5]	fluorescence slope [6]	inhibition [7]	inhibition [8]
CC(=O)N1CCc2cc(S(=O)(=O)NC(C(=O)NCc3ccccc3)C(C)C)ccc21 (stereo not drawn)	579	-3.8% (inactive)	23.8% (inactive)	110%	22.1% (inactive)	94.8%	-0.587 (inactive)	-1.2e-05 (inactive)	0.00584 (inactive)	10.6% (inactive)	15.4% (inactive)
CC(NC(=O)OCc1ccccc1)C(=O)N1CC(O)CC1C(=O)O (stereo not drawn)	280	0.9% (inactive)	2.6% (inactive)	79.3%	26.8% (inactive)	85.4%	-0.562 (inactive)	-1.6e-05 (inactive)	0.00618 (inactive)	16.9% (inactive)	22.2% (inactive)
O=C(NC1CCc2ccccc21)C1CCN(S(=O)(=O)c2ccc(-n3cnnn3)cc2)CC1 (stereo not drawn)	698	7.5% (inactive)	-23.2% (inactive)	118%	-37.5% (inactive)	91.8%	-0.553 (inactive)	1.5e-06 (inactive)	0.00483 (inactive)	15.1% (inactive)	30.1% (inactive)
COc1ccc(CNc2nc(SCC(=O)NCc3ccco3)nc3ccccc23)cc1	705	0.9% (inactive)	-24.8% (inactive)	104%	-50.5% (inactive)	99.3%	-0.484 (inactive)	9.7e-05 (inactive)	0.00602 (inactive)	-0.825% (inactive)	2.94% (inactive)
Cc1cc2c(=O)n(CC(=O)N3CCN(c4ccccc4)CC3)cnc2s1	632	-22.3% (inactive)	0.5% (inactive)	105%	2.7% (inactive)	94.9%	-0.595 (inactive)	1.9e-06 (inactive)	0.0045 (inactive)	7.52% (inactive)	14.5% (inactive)
Cc1cc(C)n(-c2nc(C)nc3c2cnn3-c2ccccc2)n1	427	9.2% (inactive)	-20.7% (inactive)	97.3%	-60.5% (inactive)	114%	-0.564 (inactive)	-3.8e-05 (inactive)	0.0087 (inactive)	20.1% (inactive)	20.4% (inactive)
COC(=O)c1c(-c2ccc(F)cc2)noc1N	502	5.3% (inactive)	-3.7% (inactive)	106%	-2% (inactive)	104%	-0.278 (inactive)	-6.3e-06 (inactive)	0.00633 (inactive)	-1.09% (inactive)	-9.58% (inactive)
CCOC(=O)C1=C(CN2CCOCC2)NC(=O)NC1c1cc(C)ccc1C (stereo not drawn)	492	-3% (inactive)	-1.1% (inactive)	117%	-30.8% (inactive)	108%	-0.205 (inactive)	-1.6e-05 (inactive)	0.00619 (inactive)	15.4% (inactive)	7.78% (inactive)
